{"source": "ChEMBL document CHEMBL3108697", "about": "“Design of an amide N-glycoside derivative of β-glucogallin: a stable, potent, and specific inhibitor of aldose reductase” (J Med Chem, 2014)", "key": {"[1]": {"biological_target": "T1, Aldo-keto reductase family 1 member B1 (Homo sapiens, UniProt P15121)", "assay": "Inhibition of human recombinant AKR1B1 expressed in Escherichia coli using DL-glyceraldehyde as substrate after 5 mins by spectrophotometry", "method_in_brief": "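Enzyme inhibition was tested with recombinant human AKR1B1, using the natural substrate glyceraldehyde.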"}, "[2]": {"biological_target": "T2, Aldo-keto reductase family 1 member A1 (Homo sapiens) (UniProt P14550)", "T2 sequence (whole entry)": "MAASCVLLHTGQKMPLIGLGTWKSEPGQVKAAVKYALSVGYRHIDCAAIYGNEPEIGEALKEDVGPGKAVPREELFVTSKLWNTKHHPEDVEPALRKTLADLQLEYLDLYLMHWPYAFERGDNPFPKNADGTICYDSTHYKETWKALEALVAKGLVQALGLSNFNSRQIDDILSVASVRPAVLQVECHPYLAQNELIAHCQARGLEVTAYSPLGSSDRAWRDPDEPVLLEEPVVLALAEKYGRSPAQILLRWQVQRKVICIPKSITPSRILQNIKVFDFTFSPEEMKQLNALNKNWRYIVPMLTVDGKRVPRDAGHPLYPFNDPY", "assay": "Inhibition of AKR1A1 (unknown origin) using DL-glyceraldehyde as substrate at 15 uM after 5 mins by spectrophotometry"}, "[3]": {"biological_target": "Aldo-keto reductase family 1 member B1 (Mus musculus) (UniProt P45376)", "assay": "Inhibition of AKR1B1 in mouse RAW264.7 cells assessed as inhibition of sorbitol accumulation at 50 uM after 24 hrs by colorimetric assay", "assay_type": "cell-based", "method_in_brief": "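Raw264.7 murine macrophages were incubated with compound for 24 h, then harvested. Intracellular sorbitol accumulation served as the read-out of AKR1B1 activity.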"}, "[4]": {"biological_target": "T1, Aldo-keto reductase family 1 member B1", "assay": "Inhibition of human AKR1B1 expressing in PAR40 C57BL6 mouse lens assessed as inhibition of glucose-induced sorbitol accumulation at 25 to 50 uM after 72 hrs by colorimetric assay", "conditions": "Lens of camera-type eye", "method_in_brief": "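Lenses were taken from transgenic mice overexpressing human AKR1B1, and from wild-type mice. They were cultured ex vivo with 27.5 mM glucose and given vehicle (H₂O) or compound at 25 and 50 μM for 72 h. Sorbitol accumulation was measured.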"}, "[5]": {"assay": "Stability of the compound in aqueous sulfuric acid solution assessed as compound remaining at 250 uM at pH 0.33 at 80 degC after 6 days by HPLC analysis", "assay_type": "physicochemical", "conditions": "read-out: Stability", "method_in_brief": "(§1)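 Compound kept in aqueous sulfuric acid (pH = 0.33) with heating at 80 °C. Intact compound remaining was quantified by HPLC against calibration curves.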"}, "[6]": {"biological_target": "Aldo-keto reductase family 1 member B10 (Homo sapiens) (UniProt O60218)", "sequence (O60218 whole entry, looked up)": "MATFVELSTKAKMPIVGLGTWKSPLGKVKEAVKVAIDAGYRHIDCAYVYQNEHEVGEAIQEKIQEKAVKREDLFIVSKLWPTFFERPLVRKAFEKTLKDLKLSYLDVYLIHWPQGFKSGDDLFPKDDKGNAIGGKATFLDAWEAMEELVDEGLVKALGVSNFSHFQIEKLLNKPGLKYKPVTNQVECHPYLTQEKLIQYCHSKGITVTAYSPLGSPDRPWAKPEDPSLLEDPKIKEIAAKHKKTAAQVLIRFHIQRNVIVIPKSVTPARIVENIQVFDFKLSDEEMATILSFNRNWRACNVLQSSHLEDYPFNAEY", "assay": "Inhibition of AKR1B10 (unknown origin) using DL-glyceraldehyde as substrate at 15 uM after 5 mins by spectrophotometry"}, "[7]": {"assay": "Drug degradation in aqueous sulfuric acid solution at 250 uM at pH 0.33 at 80 degC after 15 mins by HPLC analysis", "assay_type": "physicochemical", "conditions": "read-out: Drug degradation", "method_in_brief": "as §1"}, "[8]": {"assay": "Drug degradation in aqueous sulfuric acid solution at 250 uM at pH 0.33 at 80 degC after 30 mins by HPLC analysis", "assay_type": "physicochemical", "conditions": "buffer, pH 0.33, 0.5 h", "method_in_brief": "as §1"}}, "note": "Calls of active or inactive are those of the source. The calls are words filed in the database; no cut-off is given here."}
{"smiles": "OC[C@H]1O[C@@H](OCCCc2cc(O)c(O)c(O)c2)[C@H](O)[C@@H](O)[C@@H]1O", "values": [{"measurement": "inhibition", "setting": "[1]", "value": "inactive"}]}
{"smiles": "OC[C@H]1O[C@@H](OCc2cn(Cc3cc(O)c(O)c(O)c3)nn2)[C@H](O)[C@@H](O)[C@@H]1O", "values": [{"measurement": "inhibition", "setting": "[1]", "value": "inactive"}]}
{"smiles": "O=C(N[C@@H]1O[C@H](CO)[C@@H](O)[C@H](O)[C@H]1O)c1cc(O)c(O)c(O)c1", "values": [{"measurement": "inhibition", "setting": "[2]", "value": "inactive"}, {"measurement": "inhibition", "setting": "[3]", "value": 50, "unit": "%"}, {"measurement": "inhibition", "setting": "[4]", "value": 80, "unit": "%"}, {"measurement": "IC50", "setting": "[1]", "value": 9, "unit": "µM"}, {"measurement": "remaining at 144 h, 250 µM", "setting": "[5]", "value": 96, "unit": "%"}, {"measurement": "inhibition", "setting": "[6]", "value": "inactive"}]}
{"smiles": "OC[C@H]1O[C@@H](OCCc2cc(O)c(O)c(O)c2)[C@H](O)[C@@H](O)[C@@H]1O", "values": [{"measurement": "inhibition", "setting": "[1]", "value": "inactive"}]}
{"smiles": "O=C(Cc1cc(O)c(O)c(O)c1)N[C@@H]1O[C@H](CO)[C@@H](O)[C@H](O)[C@H]1O", "values": [{"measurement": "inhibition", "setting": "[1]", "value": "inactive"}]}
{"smiles": "OC[C@H]1O[C@@H](n2cc(-c3cc(O)c(O)c(O)c3)nn2)[C@H](O)[C@@H](O)[C@@H]1O", "values": [{"measurement": "inhibition", "setting": "[1]", "value": "inactive"}]}
{"smiles": "O=C(O[C@@H]1O[C@H](CO)[C@@H](O)[C@H](O)[C@H]1O)c1cc(O)c(O)c(O)c1", "values": [{"measurement": "inhibition", "setting": "[2]", "value": "inactive"}, {"measurement": "inhibition", "setting": "[3]", "value": 50, "unit": "%"}, {"measurement": "inhibition", "setting": "[4]", "value": 74, "unit": "%"}, {"measurement": "IC50", "setting": "[1]", "value": 8, "unit": "µM"}, {"measurement": "degraded at 0.25 h, 250 µM", "setting": "[7]", "value": 76, "unit": "%"}, {"measurement": "Stability", "setting": "[8]", "value": "Unstable"}, {"measurement": "inhibition", "setting": "[6]", "value": "inactive"}]}
